ChEMBL document CHEMBL1221380, “Structure-activity relationships of mononuclear metal-thiosemicarbazone complexes endowed with potent antiplasmodial and antiamoebic activities” (Bioorg Med Chem, 2010)

Columns and labels:
[1] = test system: Plasmodium falciparum; assay: Antiplasmodial activity against Plasmodium falciparum W2 after 24 hrs by [3H]hypoxanthine incorporation assay; assay type: functional, organism-based
Procedure, shortened: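 Chloroquine-resistant, mefloquine-sensitive W2 clone grown in human O+ erythrocytes in RPMI 1640 with 10% human plasma; 1–2% parasitemia, 2.5% hematocrit. Five concentrations in 4% DMSO in hypoxanthine-free RPMI, 24 h. [3H]-hypoxanthine uptake vs untreated wells; IC50 from triplicates, mefloquine standard.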

[2] = test system: Entamoeba histolytica; assay: Antiamoebic activity against Entamoeba histolytica HM1:IMSS after 72 hrs by microplate method; assay type: functional, organism-based; details: HM-1:IMSS
Procedure, shortened: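 Trophozoites grown in TYI-S-33 medium; samples dissolved in DMSO then medium to 1 mg/mL, diluted to 0.1 mg/mL, twofold serial dilutions in plate; final DMSO ≤0.1%. 10^5 organisms/mL added, plate gassed with nitrogen 10 min, 37 °C for 72 h. OD at 490 nm; % inhibition vs log dose, linear regression for IC50. Triplicates, repeated thrice; metronidazole standard.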

[3] = Cytotoxicity against BALB/c mouse splenocyte by [3H]thymidine incorporation assay; assay type: cell-based
Procedure, shortened: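 Splenocytes (5 × 10^6 per well) in DMEM with 10% FCS and 50 µg/mL gentamycin; tested at 1.1, 3.3, 11, 33 and 100 µg/mL in triplicate with 3H-thymidine (1 µCi per well), 24 h, 37 °C, 5% CO2. Value is highest non-cytotoxic concentration, i.e. reducing incorporation by under 10% versus untreated.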

[4] = Inhibition of beta-hematin formation after 18 hrs by microtiter plate assay; assay type: functional

Row | SMILES | IC50 [1] | IC50 [2] | highest non-cytotoxic concentration [3] | IC50 [4]
1 | S=C(N/N=C/c1ccco1)N1CCCCCC1 | 35.8 µM | 12.1 µM | > 100 µg/mL | 
2 | CCN(CC)CCCC(C)Nc1ccnc2cc(Cl)ccc12.O=P(O)(O)O.O=P(O)(O)O (centres undefined) [CHLOROQUINE PHOSPHATE] |  |  |  | 1.3 µg/mL
3 | OC(c1cc(C(F)(F)F)nc2c(C(F)(F)F)cccc12)C1CCCCN1 (centres undefined) [MEFLOQUINE] | 0.039 µM |  |  | 
4 | CC1CCN(C(=S)N/N=C/c2ccco2)CC1 | 36.2 µM | 8.02 µM | 100 µg/mL | 

The next lines start with results.

Row | IC50 [1] | IC50 [2] | SMILES | highest non-cytotoxic concentration [3] | IC50 [4]
5 | 21.8 µM | 9.07 µM | CN(C(=S)N/N=C/c1ccco1)C1CCCCC1 | > 100 µg/mL | 
6 | 20.3 µM | 10.1 µM | S=C(N/N=C/c1ccco1)NC1CCCCC1 | 33 µg/mL | 
